Data: ChEMBL document CHEMBL1136360, “2,5-disubstituted 3,4-dihydro-2H-benzo[b][1,4]thiazepines as potent and selective V2 arginine vasopressin receptor antagonists” (Bioorg Med Chem Lett, 2003)
pIC50: −log10 of the molar value.

Columns and labels:
Vasopressin V1a receptor [1] = target: T1, Vasopressin V1a receptor (Homo sapiens, UniProt P37288); assay: Ability to displace [3H]arginine vasopressin in cloned human V1a receptor
Method in brief: (§1)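 Radioligand displacement of 3H-arginine vasopressin from cloned human V1a or V2 receptors. Single-concentration lines are read as percent inhibition at […].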

Vasopressin V2 receptor [2] = target: T2, Vasopressin V2 receptor (Homo sapiens, UniProt P30518); assay: Ability to displace [3H]arginine vasopressin in cloned human V2 receptor; method in brief: as §1
Vasopressin V1a receptor [3] = target: T1, Vasopressin V1a receptor; assay: Inhibition of vasopressin induced calcium […] in human V1a receptor expressing cells; assay type: functional
Method in brief: (§2)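 Functional antagonism in cells expressing the human receptor. For V2, inhibition of vasopressin-induced cAMP accumulation. For V1a, inhibition of vasopressin-induced calcium mobilization.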

Vasopressin V2 receptor [4] = target: T2, Vasopressin V2 receptor; assay: Inhibition of vasopressin induced cAMP accumulation in human V2 receptor expressing cells; assay type: functional; method in brief: as §2
Rattus norvegicus [5] = assay: Effect on urine volume at a dose of 30 mg/kg in hydrated 10 male rats was determined; assay type: functional
Method in brief: (§3)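 Conscious, hydrated male Sprague–Dawley rats dosed orally with test compound in 0.5% hydroxypropyl-methylcellulose vehicle, or with vehicle alone (3–100 mg/kg). Urine collected over 4 h. Urine volume (mL) and osmolality (mOsmol/Kg) reported as mean with error, about 10 animals per group. Significance judged at p<0.05 versus vehicle.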

Rattus norvegicus [6] = assay: Effect on urine volume at a dose of 10 mg/kg in hydrated 10 male rats was determined; assay type: functional; method in brief: as §3
Rattus norvegicus [7] = assay: Effect on urine volume at a dose of 100 mg/kg in hydrated 10 male rats was determined
Rattus norvegicus [8] = assay: Effect on urine volume at a dose of 3 mg/kg in hydrated 10 male rats was determined; assay type: functional; method in brief: as §3
Rattus norvegicus [9] = assay: Effect on urine osmolality at a dose of 10 mg/kg in hydrated 10 male rats was determined; assay type: functional; method in brief: as §3
Rattus norvegicus [10] = assay: Effect on urine osmolality at a dose of 3 mg/kg in hydrated 10 male rats was determined; assay type: functional; method in brief: as §3
Rattus norvegicus [11] = assay: Effect on urine osmolality at a dose of 100 mg/kg in hydrated 10 male rats was determined; assay type: functional; method in brief: as §3
Rattus norvegicus [12] = assay: Effect on urine osmolality at a dose of 30 mg/kg in hydrated 10 male rats was determined; assay type: functional; method in brief: as §3

T1 sequence (P37288 whole entry): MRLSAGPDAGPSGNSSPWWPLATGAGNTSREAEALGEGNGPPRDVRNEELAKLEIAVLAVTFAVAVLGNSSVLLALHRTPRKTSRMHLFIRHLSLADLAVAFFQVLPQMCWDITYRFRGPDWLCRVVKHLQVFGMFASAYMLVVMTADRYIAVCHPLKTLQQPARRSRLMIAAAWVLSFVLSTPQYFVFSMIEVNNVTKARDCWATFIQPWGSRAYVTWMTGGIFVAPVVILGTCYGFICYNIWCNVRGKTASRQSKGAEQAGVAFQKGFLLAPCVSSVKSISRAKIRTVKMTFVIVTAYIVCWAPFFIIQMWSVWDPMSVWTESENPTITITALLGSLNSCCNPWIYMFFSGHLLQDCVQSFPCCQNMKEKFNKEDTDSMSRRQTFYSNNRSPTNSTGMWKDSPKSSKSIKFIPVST
T2 sequence (P30518 whole entry): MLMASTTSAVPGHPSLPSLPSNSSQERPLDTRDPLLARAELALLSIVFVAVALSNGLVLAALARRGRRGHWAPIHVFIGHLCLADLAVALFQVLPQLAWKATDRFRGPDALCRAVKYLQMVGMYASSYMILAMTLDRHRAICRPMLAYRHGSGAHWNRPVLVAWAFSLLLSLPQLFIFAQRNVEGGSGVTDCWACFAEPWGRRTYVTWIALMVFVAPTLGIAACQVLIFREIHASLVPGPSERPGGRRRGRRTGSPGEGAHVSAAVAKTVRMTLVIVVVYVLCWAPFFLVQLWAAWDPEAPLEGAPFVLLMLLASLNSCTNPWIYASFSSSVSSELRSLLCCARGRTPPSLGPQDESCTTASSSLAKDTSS

Row | Compound | pIC50 (Vasopressin V1a receptor [1]) | pIC50 (Vasopressin V2 receptor [2]) | pIC50 (Vasopressin V1a receptor [3]) | pIC50 (Vasopressin V2 receptor [4]) | further results
1 | O=C(O)CC1CCN(C(=O)c2ccc(NC(=O)c3ccccc3-c3ccccc3)cc2)c2ccccc2S1 (centres undefined) | 6.14 | 8.15 | 6.13 | 7.40 | 
2 | CN(C)CC1CCN(C(=O)c2ccc(NC(=O)c3ccccc3-c3ccccc3)cc2)c2ccccc2S1 (centres undefined) | 5.92 | 6.37 |  |  | 
3 | O=C(O)C[C@@H]1CCN(C(=O)c2ccc(NC(=O)c3ccccc3-c3ccccc3)cc2)c2ccccc2S1 | 5.94 | 8.10 | 5.75 | 7.52 | Urine volume (Rattus norvegicus [5]): 15.7 mL; Urine volume (Rattus norvegicus [6]): 7.3 mL; Urine volume (Rattus norvegicus [7]): 13.8 mL; Urine volume (Rattus norvegicus [8]): 2.2 mL; Urine osmolality (Rattus norvegicus [9]): 299 mOsmol kg-1; Urine osmolality (Rattus norvegicus [10]): 529 mOsmol kg-1; Urine osmolality (Rattus norvegicus [11]): 177 mOsmol kg-1; Urine osmolality (Rattus norvegicus [12]): 161 mOsmol kg-1
4 | O=C(O)C[C@H]1CCN(C(=O)c2ccc(NC(=O)c3ccccc3-c3ccccc3)cc2)c2ccccc2S1 | 6.36 | 8.15 | 5.67 | 7.44 | 
5 | O=C(O)CC[C@@H]1CCN(C(=O)c2ccc(NC(=O)c3ccccc3-c3ccccc3)cc2)c2ccccc2S1 | 6.50 | 7.80 | 5.33 | 7.40 | 
6 | O=C(Nc1ccc(C(=O)N2CCC(CCS(=O)(=O)O)Sc3ccccc32)cc1)c1ccccc1-c1ccccc1 (centres undefined) | 5.94 |  |  |  | 

The next compounds have a higher pIC50 (Vasopressin V1a receptor [1]) than those just listed; values first:

Row | pIC50 (Vasopressin V1a receptor [1]) | pIC50 (Vasopressin V2 receptor [2]) | pIC50 (Vasopressin V1a receptor [3]) | pIC50 (Vasopressin V2 receptor [4]) | Compound | further results
7 | 6.74 | 7.07 |  |  | O=C(Nc1ccc(C(=O)N2CCC(CCF)Sc3ccccc32)cc1)c1ccccc1-c1ccccc1 (centres undefined) | 
8 | 6.85 | 7.82 | 5.70 | 7.52 | O=C(O)CC[C@H]1CCN(C(=O)c2ccc(NC(=O)c3ccccc3-c3ccccc3)cc2)c2ccccc2S1 | 
9 | 6.80 | 7.00 |  |  | O=C(Nc1ccc(C(=O)N2CCC(CC(F)F)Sc3ccccc32)cc1)c1ccccc1-c1ccccc1 (centres undefined) | 
10 | 7.01 | 8.10 | 6.82 | 7.00 | O=C(Nc1ccc(C(=O)N2CCC(CCO)Sc3ccccc32)cc1)c1ccccc1-c1ccccc1 (centres undefined) | 
